Laboratory results from ChEMBL document CHEMBL4673258, “Discovery of IPN60090, a Clinical Stage Selective Glutaminase-1 (GLS-1) Inhibitor with Excellent Pharmacokinetic and Physicochemical Properties” (J Med Chem, 2020).

How the values were obtained:
[1] = Oral bioavailability in Beagle dog at 3 mg/kg administered via gavage by LC-MS/MS analysis; type: ADME, organism-based, Canis lupus familiaris; conditions: in vivo
Procedure, shortened: (§1)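 Bis-hydrochloride salt given to male Sprague-Dawley rats (200–300 g) or male beagle dogs (7–10 kg), fasted overnight and fed 4 h postdose. IV dose 0.3 mg/kg (rat dorsal foot vein, dog cephalic vein) or PO gavage 3 mg/kg.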

[2] = AUClast in CD-1 mouse at 10 mg/kg, po administered via gavage by LC-MS/MS analysis; type: ADME, organism-based; parameters: time 0 - last, route oral, dose 10 mg/kg; conditions: in vivo
Procedure, shortened: (§2)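 Female CD-1 mice (20–30 g), food and water ad libitum, given the bis-hydrochloride salt at 10 mpk by oral gavage. Plasma quantified by LC-MS/MS; Cmax and AUClast from the oral dose.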

[3] = AUClast in Beagle dog at 3 mg/kg, po administered via gavage by LC-MS/MS analysis; type: ADME, organism-based, Canis lupus familiaris; parameters: time 0 - last, route oral, dose 3 mg/kg; conditions: in vivo
Procedure, shortened: (§3)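 Male beagle dogs (7–10 kg), fasted overnight and fed 4 h postdose, received the bis-hydrochloride salt at 3 mpk by oral gavage. Plasma concentrations by LC-MS/MS; Cmax and AUClast from the oral dose.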

[4] = Half life in CD-1 mouse at 3 mg/kg, iv by LC-MS/MS analysis; type: ADME, organism-based; conditions: in vivo
Procedure, shortened: (§4)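 Bis-hydrochloride salt dosed 0.3 mg/kg IV and 3 mg/kg PO (mouse: 3 mg/kg IV, 10 mg/kg PO); female CD-1 mice, male beagle dogs, male cynomolgus monkeys; monkeys and dogs fasted overnight and fed 4 h postdose. IV via tail (mouse) or cephalic vein; PO by oral (mouse) or nasal (monkey) gavage. K2EDTA plasma sampled predose to 24 h; LC-MS/MS. CL, Vdss, t1/2 from IV; F% from oral dose.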

[5] = Free plasma concentration in NSG mouse xenografted with human H460 cells at 250 mg/kg, po administered as single dose via gavage measured after 24 hrs by LC-MS analysis; type: ADME, organism-based; conditions: in vivo
[6] = Volume of distribution at steady state in cynomolgus monkey at 0.3 mg/kg, iv by LC-MS/MS analysis; type: ADME, organism-based, Macaca fascicularis; conditions: in vivo, read-out: Vdss; procedure, shortened: as §4
[7] = Free plasma concentration in NSG mouse xenografted with human H460 cells at 10 mg/kg, po administered as single dose via gavage measured after 8 hrs by LC-MS analysis; type: ADME, organism-based; conditions: in vivo
[8] = Free plasma concentration in NSG mouse xenografted with human H460 cells at 50 mg/kg, po administered as single dose via gavage measured after 8 hrs by LC-MS analysis; type: ADME, organism-based; conditions: in vivo
Procedure, shortened: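 Female NSG mice, 6–10 weeks old, bearing H460 tumours (5×10^5 cells with matrigel 1:1) of 300–400 mm³. Given a single oral gavage dose of bis-hydrochloride salt in 0.5% methylcellulose. Six animals per group. Free plasma concentration taken at 8 or 24 h, given as mean with standard deviation.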

[9] = Volume of distribution at steady state in Beagle dog at 0.3 mg/kg, iv by LC-MS/MS analysis; type: ADME, organism-based, Canis lupus familiaris; conditions: in vivo; procedure, shortened: as §1
[10] = AUClast in cynomolgus monkey at 3 mg/kg, po administered via gavage by LC-MS/MS analysis; type: ADME, organism-based, Macaca fascicularis; parameters: route oral, time 0 - last, dose 3 mg/kg; conditions: in vivo
Procedure, shortened: (§5)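 Male cynomolgus monkeys (3–5 kg), fasted overnight and fed 4 h postdose, dosed with the bis-hydrochloride salt at 3 mpk by nasal gavage. Blood from saphenous or cephalic vein into K2EDTA at predose and 0.083–24 h (0.083, 0.25, 0.5, 1, 2, 4, 8, 24 h). Plasma quantified by LC-MS/MS; Cmax and AUClast from the oral dose.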

[11] = Half life in Beagle dog at 0.3 mg/kg, iv by LC-MS/MS analysis; type: ADME, organism-based, Canis lupus familiaris; conditions: in vivo; procedure, shortened: as §1
[12] = Half life in Sprague-Dawley rat at 0.3 mg/kg, iv by LC-MS/MS analysis; type: ADME, organism-based; conditions: in vivo; procedure, shortened: as §1
[13] = Clearance in Beagle dog at 0.3 mg/kg, iv by LC-MS/MS analysis; type: ADME, organism-based, Canis lupus familiaris; conditions: in vivo; procedure, shortened: as §4
[14] = Oral bioavailability in CD-1 mouse at 10 mg/kg administered via gavage by LC-MS/MS analysis; type: ADME, organism-based; conditions: in vivo; procedure, shortened: as §4
[15] = AUClast in Sprague-Dawley rat at 3 mg/kg, po administered via gavage by LC-MS/MS analysis; type: ADME, organism-based; parameters: route oral, time 0 - last, dose 3 mg/kg; conditions: in vivo
Procedure, shortened: (§6)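 Male Sprague-Dawley rats (200–300 g), fasted overnight and fed 4 h postdose, given the bis-hydrochloride salt at 3 mpk by oral gavage. Tail-vein blood into K2EDTA taken predose and at 0.083–24 h (0.083, 0.25, 0.5, 1, 2, 4, 8, 24 h). Plasma analysed by LC-MS/MS; Cmax and AUClast derived from the oral dose.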

[16] = Clearance in cynomolgus monkey at 0.3 mg/kg, iv by LC-MS/MS analysis; type: ADME, organism-based, Macaca fascicularis; conditions: in vivo; procedure, shortened: as §4
[17] = Free plasma concentration in NSG mouse xenografted with human H460 cells at 10 mg/kg, po administered as single dose via gavage measured after 24 hrs by LC-MS analysis; type: ADME, organism-based; conditions: in vivo
[18] = Volume of distribution at steady state in CD-1 mouse at 3 mg/kg, iv by LC-MS/MS analysis; type: ADME, organism-based; conditions: in vivo, read-out: Vdss; procedure, shortened: as §4
[19] = Cmax in CD-1 mouse at 10 mg/kg, po administered via gavage by LC-MS/MS analysis; type: ADME, organism-based; parameters: route oral, dose 10 mg/kg; conditions: in vivo; procedure, shortened: as §2
[20] = Half life in cynomolgus monkey at 0.3 mg/kg, iv by LC-MS/MS analysis; type: ADME, organism-based, Macaca fascicularis; conditions: in vivo; procedure, shortened: as §4
[21] = Cmax in cynomolgus monkey at 3 mg/kg, po administered via gavage by LC-MS/MS analysis; type: ADME, organism-based, Macaca fascicularis; parameters: route oral, dose 3 mg/kg; conditions: in vivo; procedure, shortened: as §5
[22] = Volume of distribution at steady state in Sprague-Dawley rat at 0.3 mg/kg, iv by LC-MS/MS analysis; type: ADME, organism-based; conditions: in vivo; procedure, shortened: as §1
[23] = Cmax in Beagle dog at 3 mg/kg, po administered via gavage by LC-MS/MS analysis; type: ADME, organism-based, Canis lupus familiaris; parameters: route oral, dose 3 mg/kg; conditions: in vivo; procedure, shortened: as §3
[24] = Oral bioavailability in Sprague-Dawley rat at 3 mg/kg administered via gavage by LC-MS/MS analysis; type: ADME, organism-based; conditions: in vivo; procedure, shortened: as §1
[25] = Cmax in Sprague-Dawley rat at 3 mg/kg, po administered via gavage by LC-MS/MS analysis; type: ADME, organism-based; parameters: route oral, dose 3 mg/kg; conditions: in vivo; procedure, shortened: as §6
[26] = Oral bioavailability in cynomolgus monkey at 3 mg/kg administered via gavage by LC-MS/MS analysis; type: ADME, organism-based, Macaca fascicularis; conditions: in vivo; procedure, shortened: as §4
[27] = Free plasma concentration in NSG mouse xenografted with human H460 cells at 250 mg/kg, po administered as single dose via gavage measured after 8 hrs by LC-MS analysis; type: ADME, organism-based; conditions: in vivo
[28] = rat, microsomes, 0.75 h, 1 µM
[29] = human, microsomes, 0.75 h, 1 µM

SMILES: CNC(=O)c1cn(C[C@H](F)CCc2ccc(NC(=O)Cc3cc(OC4CC(F)(F)C4)cc(C)n3)nn2)nn1.Cl.Cl
- F [1]: > 100%
- AUClast [2]: 67 µM·h
- AUClast [3]: 250 µM·h
- half-life [4]: 1 h
- Cp(f) [5]: 0.316 µM
- Vd [6]: 0.31 L/kg
- Cp(f) [7]: 0.029 µM
- Cp(f) [8]: 0.198 µM
- Vd ([9]; Beagle, read-out: Vdss): 0.18 L/kg
- AUC(0-t) [10]: 8.7 µM·h
- half-life ([11]; Beagle): 5.3 h
- t1/2 [12]: 5.3 h
- clearance [13]: 0.59 mL/min/kg
- F [14]: 89%
- AUClast [15]: 208 µM·h
- clearance [16]: 8 mL/min/kg
- Cp(f) [17]: 0.006 µM
- Vd [18]: 0.27 L/kg
- Cmax [19]: 19 µM
- half-life [20]: 0.9 h
- Cmax [21]: 6.5 µM
- Vdss [22]: 0.1 L/kg
- Cmax [23]: 31 µM
- F [24]: 70%
- Cmax [25]: 32 µM
- bioavailability [26]: 72%
- Cp(f) [27]: 0.316 µM

SMILES: O=C(Cc1cccc(OC(F)(F)F)c1)Nc1ccc(CCCCc2nnc(NC(=O)Cc3ccccn3)s2)nn1
- CLH [28]: 203 mL/min

SMILES: O=C(Cc1cccc(OC(F)(F)F)c1)Nc1ccc(CCCCn2cc(C(=O)NCc3ccccn3)nn2)nn1
- CLH [28]: 162 mL/min

SMILES: CNC(=O)c1cn(C[C@H](F)CCc2ccc(NC(=O)Cc3cc(OC4CC(F)(F)C4)ccn3)nn2)nn1.Cl
- F [1]: 34%
- AUClast [3]: 10 µM·h
- Vdss ([9]; 0.3 mg/kg): 0.5 L/kg
- t1/2 ([11]; 0.3 mg/kg): 2.3 h
- t1/2 [12]: 1.2 h
- AUClast [15]: 16 µM·h
- Vdss [22]: 0.2 L/kg
- Cmax [23]: 2.7 µM
- F [24]: 48%
- Cmax [25]: 5.8 µM

SMILES: CNC(=O)c1cn(C[C@H](F)CCc2ccc(NC(=O)Cc3cc(C(F)(F)F)ccn3)nn2)nn1
- CLH [29]: 0.2 mL/min

SMILES: O=C(Cc1ccccn1)Nc1ccc(CCCCn2cc(C(=O)NCc3cccc(OC(F)(F)F)c3)nn2)nn1
- CLH [28]: 283 mL/min
